Reference: the M2OR odorant receptor database
Positions count from the first letter of the chain named.

Tests used:
Conditions in all cases: stereoisomer not certain
[1] = biological target: T1, OR1G1 (Homo sapiens) (UniProt P47890)
T1 sequence (whole entry): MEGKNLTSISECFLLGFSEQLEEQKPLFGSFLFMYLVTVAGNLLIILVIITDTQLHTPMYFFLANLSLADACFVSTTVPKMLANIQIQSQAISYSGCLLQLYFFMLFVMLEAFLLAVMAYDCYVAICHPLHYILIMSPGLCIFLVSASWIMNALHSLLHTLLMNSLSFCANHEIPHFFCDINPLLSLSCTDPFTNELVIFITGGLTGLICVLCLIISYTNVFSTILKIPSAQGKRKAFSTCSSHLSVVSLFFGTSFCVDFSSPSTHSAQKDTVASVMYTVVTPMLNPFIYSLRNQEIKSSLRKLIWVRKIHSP
How it was run: (§1)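 Each entry records the cell line, G-protein, co-transfected protein and tags used. Methods varied with the source, often transient luciferase assays in mammalian cell lines. A receptor–molecule pair is called responsive (active) if the original authors judged its signal statistically different from baseline and non-responsive (inactive) otherwise.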

[2] = biological target: T2, OR1D4 (Homo sapiens) (UniProt P47884)
T2 sequence (whole entry): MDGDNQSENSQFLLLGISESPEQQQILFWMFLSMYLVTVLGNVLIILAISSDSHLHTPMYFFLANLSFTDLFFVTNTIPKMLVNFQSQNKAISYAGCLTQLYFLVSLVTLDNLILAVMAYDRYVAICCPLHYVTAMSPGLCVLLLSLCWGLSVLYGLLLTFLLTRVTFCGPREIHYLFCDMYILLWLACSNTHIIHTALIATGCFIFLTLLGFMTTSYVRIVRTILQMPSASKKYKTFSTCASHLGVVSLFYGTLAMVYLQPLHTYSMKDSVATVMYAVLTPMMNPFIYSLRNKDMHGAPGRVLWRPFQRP
How it was run: as §1

[3] = biological target: T3, OR1D5 (Homo sapiens) (UniProt P58170)
T3 sequence (whole entry): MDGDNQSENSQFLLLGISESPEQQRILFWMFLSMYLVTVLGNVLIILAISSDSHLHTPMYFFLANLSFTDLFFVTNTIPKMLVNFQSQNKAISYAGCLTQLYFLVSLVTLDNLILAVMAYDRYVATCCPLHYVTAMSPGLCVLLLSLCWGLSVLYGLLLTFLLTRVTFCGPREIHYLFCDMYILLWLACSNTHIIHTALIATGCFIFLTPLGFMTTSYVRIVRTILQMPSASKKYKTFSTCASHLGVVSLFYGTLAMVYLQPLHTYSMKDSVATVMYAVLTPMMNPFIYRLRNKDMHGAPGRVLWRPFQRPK
How it was run: as §1

[4] = biological target: T4, OR1E2 (Homo sapiens) (UniProt P47887)
T4 sequence (whole entry): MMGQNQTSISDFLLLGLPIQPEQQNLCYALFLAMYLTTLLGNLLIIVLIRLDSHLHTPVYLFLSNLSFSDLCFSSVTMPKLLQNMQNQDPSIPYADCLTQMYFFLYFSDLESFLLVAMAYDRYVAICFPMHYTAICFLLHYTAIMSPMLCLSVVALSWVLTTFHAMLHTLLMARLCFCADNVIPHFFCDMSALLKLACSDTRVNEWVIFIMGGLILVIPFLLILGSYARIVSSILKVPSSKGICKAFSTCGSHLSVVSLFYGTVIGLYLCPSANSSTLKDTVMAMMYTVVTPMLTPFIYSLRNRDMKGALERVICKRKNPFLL
How it was run: as §1

[5] = biological target: OR1E3 (Homo sapiens) (UniProt Q8WZA6)
Sequence of OR1E3 (Homo sapiens) (Q8WZA6 whole entry): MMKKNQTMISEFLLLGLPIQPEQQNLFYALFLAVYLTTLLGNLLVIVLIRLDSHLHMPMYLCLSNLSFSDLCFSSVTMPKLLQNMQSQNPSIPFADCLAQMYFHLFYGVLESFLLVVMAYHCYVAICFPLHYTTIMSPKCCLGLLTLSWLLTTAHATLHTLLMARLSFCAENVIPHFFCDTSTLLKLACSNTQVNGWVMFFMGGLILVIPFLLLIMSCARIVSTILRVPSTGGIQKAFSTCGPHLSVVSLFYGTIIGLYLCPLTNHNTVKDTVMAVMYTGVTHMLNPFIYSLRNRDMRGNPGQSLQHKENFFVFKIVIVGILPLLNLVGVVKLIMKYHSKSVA
How it was run: as §1

[6] = biological target: T5, OR1F1 (Homo sapiens) (UniProt O43749)
T5 sequence (whole entry): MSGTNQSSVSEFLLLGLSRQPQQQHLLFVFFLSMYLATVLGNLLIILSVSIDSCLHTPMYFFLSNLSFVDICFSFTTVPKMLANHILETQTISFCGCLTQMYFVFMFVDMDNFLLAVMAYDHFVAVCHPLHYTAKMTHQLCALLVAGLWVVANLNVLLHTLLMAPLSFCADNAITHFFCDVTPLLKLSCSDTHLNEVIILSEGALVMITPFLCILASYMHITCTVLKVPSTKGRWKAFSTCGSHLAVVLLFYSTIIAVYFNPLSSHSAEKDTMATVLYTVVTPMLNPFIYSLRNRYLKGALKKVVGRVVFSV
How it was run: as §1

[7] = biological target: T6, OR1F12P (Homo sapiens) (UniProt Q8NHA8)
T6 sequence (whole entry): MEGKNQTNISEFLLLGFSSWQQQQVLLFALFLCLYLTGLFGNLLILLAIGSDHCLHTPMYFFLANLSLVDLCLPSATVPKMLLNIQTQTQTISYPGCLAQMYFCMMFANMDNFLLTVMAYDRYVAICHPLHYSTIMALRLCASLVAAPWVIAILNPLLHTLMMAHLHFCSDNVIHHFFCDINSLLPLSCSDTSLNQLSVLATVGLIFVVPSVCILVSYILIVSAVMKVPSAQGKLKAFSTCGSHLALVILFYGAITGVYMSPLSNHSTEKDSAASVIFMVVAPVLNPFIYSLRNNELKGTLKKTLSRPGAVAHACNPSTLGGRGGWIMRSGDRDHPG
How it was run: as §1

[8] = biological target: T7, OR1I1 (Homo sapiens) (UniProt O60431)
T7 sequence (whole entry): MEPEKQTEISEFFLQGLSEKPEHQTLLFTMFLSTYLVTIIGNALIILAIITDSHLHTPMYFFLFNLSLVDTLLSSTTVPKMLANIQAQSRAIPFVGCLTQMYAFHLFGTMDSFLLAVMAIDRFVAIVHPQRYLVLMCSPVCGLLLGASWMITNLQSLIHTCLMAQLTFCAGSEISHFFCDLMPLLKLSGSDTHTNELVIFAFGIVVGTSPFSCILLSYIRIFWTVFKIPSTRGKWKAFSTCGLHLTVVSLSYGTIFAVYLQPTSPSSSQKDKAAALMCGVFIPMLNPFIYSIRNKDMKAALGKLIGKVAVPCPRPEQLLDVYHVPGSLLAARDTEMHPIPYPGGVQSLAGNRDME
How it was run: as §1

[9] = biological target: T8, OR1J1 (Homo sapiens) (UniProt Q8NGS3)
T8 sequence (whole entry): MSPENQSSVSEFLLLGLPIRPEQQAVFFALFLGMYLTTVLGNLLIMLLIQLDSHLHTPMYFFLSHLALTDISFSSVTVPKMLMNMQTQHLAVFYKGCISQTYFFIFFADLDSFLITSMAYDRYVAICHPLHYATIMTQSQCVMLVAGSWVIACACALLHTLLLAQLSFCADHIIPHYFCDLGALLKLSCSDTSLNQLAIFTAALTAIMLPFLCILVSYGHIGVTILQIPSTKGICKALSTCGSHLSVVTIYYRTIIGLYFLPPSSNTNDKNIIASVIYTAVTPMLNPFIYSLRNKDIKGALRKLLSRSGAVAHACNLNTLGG
How it was run: as §1

[10] = biological target: T9, OR1K1 (Homo sapiens) (UniProt Q8NGR3)
T9 sequence (whole entry): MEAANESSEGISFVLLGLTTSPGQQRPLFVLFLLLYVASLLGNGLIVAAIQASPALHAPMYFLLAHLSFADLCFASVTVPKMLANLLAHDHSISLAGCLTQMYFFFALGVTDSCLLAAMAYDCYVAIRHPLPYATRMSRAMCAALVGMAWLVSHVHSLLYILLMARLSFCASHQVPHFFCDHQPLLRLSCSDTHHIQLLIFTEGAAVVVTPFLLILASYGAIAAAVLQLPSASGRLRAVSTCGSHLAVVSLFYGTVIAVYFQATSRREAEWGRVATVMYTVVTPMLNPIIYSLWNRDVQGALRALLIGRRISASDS
How it was run: as §1

[11] = biological target: T10, OR1L1 (Homo sapiens) (UniProt Q8NH94)
T10 sequence (whole entry): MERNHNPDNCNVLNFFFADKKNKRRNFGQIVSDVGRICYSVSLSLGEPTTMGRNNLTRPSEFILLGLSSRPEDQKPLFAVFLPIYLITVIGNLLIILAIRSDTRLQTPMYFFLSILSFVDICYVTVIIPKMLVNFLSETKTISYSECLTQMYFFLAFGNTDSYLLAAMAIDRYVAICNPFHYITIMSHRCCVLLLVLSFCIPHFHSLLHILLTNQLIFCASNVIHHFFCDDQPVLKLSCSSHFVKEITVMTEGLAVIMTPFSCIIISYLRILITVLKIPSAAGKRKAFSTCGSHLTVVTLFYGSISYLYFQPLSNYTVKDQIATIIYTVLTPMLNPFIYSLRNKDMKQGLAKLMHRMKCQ
How it was run: as §1

[12] = biological target: T11, OR1E1 (Homo sapiens) (UniProt P30953)
T11 sequence (whole entry): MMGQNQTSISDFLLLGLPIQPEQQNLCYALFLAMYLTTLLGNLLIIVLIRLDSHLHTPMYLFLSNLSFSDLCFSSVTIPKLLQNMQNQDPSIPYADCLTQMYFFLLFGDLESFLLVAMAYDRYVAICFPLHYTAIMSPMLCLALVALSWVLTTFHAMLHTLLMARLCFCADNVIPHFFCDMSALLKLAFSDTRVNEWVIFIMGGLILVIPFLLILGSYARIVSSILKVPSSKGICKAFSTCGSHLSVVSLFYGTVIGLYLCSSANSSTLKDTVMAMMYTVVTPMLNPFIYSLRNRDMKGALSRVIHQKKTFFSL
How it was run: as §1

[13] = biological target: T12, OR1J2 (Homo sapiens) (UniProt Q8NGS2)
T12 sequence (whole entry): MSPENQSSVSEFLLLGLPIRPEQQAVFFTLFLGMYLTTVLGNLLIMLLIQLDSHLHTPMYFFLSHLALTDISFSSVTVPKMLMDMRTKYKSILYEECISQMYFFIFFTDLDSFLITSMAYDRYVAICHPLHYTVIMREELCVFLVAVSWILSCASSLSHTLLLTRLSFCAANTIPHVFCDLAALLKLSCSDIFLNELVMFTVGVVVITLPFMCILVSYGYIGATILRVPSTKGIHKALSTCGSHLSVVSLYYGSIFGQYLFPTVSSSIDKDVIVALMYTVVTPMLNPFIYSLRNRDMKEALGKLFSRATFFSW
How it was run: as §1

[14] = biological target: T13, OR1J4 (Homo sapiens) (UniProt Q8NGS1)
T13 sequence (whole entry): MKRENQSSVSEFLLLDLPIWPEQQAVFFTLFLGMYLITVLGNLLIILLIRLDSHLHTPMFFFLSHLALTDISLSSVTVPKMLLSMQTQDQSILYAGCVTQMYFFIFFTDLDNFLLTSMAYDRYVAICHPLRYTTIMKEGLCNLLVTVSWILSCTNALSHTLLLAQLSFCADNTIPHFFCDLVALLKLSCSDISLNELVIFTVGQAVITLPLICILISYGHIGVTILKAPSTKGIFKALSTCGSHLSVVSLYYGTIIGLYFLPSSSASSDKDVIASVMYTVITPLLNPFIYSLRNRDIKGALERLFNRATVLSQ
How it was run: as §1

[15] = test system: T14, OR1E2
T14 sequence (whole entry): T4 sequence (whole entry) with C27R
How it was run: as §1

[16] = test system: T15, OR1F1
T15 sequence (whole entry): T5 sequence (whole entry) with F75S
How it was run: as §1

[17] = test system: T16, OR1L1
T16 sequence (whole entry): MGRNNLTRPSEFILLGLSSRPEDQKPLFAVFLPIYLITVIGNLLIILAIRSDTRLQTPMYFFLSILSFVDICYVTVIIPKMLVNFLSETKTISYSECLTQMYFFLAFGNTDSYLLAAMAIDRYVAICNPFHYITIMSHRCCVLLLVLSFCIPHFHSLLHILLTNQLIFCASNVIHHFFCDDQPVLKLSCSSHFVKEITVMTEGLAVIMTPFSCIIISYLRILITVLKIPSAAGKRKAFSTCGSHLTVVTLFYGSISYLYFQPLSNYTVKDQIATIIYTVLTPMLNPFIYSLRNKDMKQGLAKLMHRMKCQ
How it was run: as §1

[18] = test system: OR1D2
How it was run: as §1
Target sequence in this assay (as listed by the source): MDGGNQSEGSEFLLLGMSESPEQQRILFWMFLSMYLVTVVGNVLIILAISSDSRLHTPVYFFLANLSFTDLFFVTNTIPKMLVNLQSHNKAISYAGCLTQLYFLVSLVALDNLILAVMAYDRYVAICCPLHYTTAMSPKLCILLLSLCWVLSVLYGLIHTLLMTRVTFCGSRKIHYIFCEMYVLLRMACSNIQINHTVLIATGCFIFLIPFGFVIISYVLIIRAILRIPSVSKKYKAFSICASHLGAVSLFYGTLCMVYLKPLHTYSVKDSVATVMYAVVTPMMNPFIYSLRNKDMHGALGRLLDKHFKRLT

[19] = test system: OR1D2; remark: listed apart in the source
How it was run: as §1
Target sequence in this assay (as listed by the source): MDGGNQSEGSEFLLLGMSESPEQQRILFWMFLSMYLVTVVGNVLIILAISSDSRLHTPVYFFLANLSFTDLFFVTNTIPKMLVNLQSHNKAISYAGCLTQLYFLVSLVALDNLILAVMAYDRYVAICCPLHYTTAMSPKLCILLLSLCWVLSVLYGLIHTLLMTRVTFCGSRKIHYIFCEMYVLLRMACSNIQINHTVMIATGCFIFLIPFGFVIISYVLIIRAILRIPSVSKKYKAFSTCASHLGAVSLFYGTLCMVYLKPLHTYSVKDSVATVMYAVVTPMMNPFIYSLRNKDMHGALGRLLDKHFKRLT

[20] = test system: OR1D2; remark: listed apart in the source
How it was run: as §1
Target sequence in this assay (as listed by the source): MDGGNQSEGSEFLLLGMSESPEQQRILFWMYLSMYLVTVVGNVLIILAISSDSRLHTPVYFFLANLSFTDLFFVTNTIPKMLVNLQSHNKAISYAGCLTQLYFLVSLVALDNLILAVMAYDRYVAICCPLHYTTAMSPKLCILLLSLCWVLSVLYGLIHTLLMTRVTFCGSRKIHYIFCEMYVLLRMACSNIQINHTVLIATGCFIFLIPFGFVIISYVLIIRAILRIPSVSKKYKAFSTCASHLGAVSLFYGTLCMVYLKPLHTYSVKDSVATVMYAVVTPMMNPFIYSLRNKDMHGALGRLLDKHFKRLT

Measured: odorant receptor agonist call

COc1ccccc1
inactive: [1]

CCCCCCCCO
active: [1]

CCCCCC=O
active: [1]

CC1CCCCCCCCCCCCC(=O)C1 (configuration not stated)
inactive: [2] | [3] | [4] | [5] | [6] | [7] | [1] | [8] | [9] | [10] | [11]

CC1CC(C)(c2ccccc2)CO1 (configuration not stated)
inactive: [1]

CCCCCC(=O)C(C)C(C)=O (configuration not stated)
not listed: [5] | [15] | [16] | [17] | [18] | [19] | [20]
inactive: all other assays above

Cc1cnc(C)c(C)n1
not listed: [2] | [5] | [11] | [18] | [19] | [20]
inactive: all other assays above

CC(C=O)Cc1ccc(C(C)(C)C)cc1 (configuration not stated)
inactive: [18] | [19] | [20]

CCC=C(C)C(O)CCCCC (configuration not stated)
inactive: [1]

Cc1ccc(C(C)C)cc1O
inactive: [1]

CC1CCC(C(C)C)C(=O)C1 (configuration not stated)
inactive: [1]

CCCCCCCC(=O)OC
active: [1]

CC(=O)c1c(C)c([N+](=O)[O-])c(C(C)(C)C)c([N+](=O)[O-])c1C
inactive: [2] | [3] | [4] | [5] | [6] | [7] | [1] | [8] | [9] | [10] | [11]

CC1=C(O)C(=O)OC1C (configuration not stated)
not listed: [2] | [5] | [11] | [18] | [19] | [20]
inactive: all other assays above

CCC(S)C(C)CO (configuration not stated)
not listed: [5] | [15] | [16] | [17] | [18] | [19] | [20]
inactive: all other assays above
